The values that follow come from ChEMBL document CHEMBL4513216, “Probing the Open Global Health Chemical Diversity Library for Multistage-Active Starting Points for Next-Generation Antimalarials” (ACS Infect Dis, 2020).

A short description of the series: Toxicity liver stage against HepG2, at 10uM. It counts as cell-based. Also on record: test concentration 10 uM, cell line HepG2-A16-CD81EGFP. The conditions noted are these: human, HepG2-A16-CD81EGFP cells; read-out: INHIBITION
In outline: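 Uninfected HepG2-A16-CD81EGFP cells, 3 × 10^3 per well, 1536-well, plated on prespotted compound at 10 μM final, parasite-free screening media added to match infected plates; puromycin 10 μM positive, DMSO 0.5% negative; run in parallel with 48 h PbLuc assay at 37 °C, 5% CO2; viability by CellTiter-Glo luminescence, normalized to controls.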
As for `CN(CC(=O)N1CCc2[nH]c3ccc(F)cc3c2C1)CC1OCCO1`, the cytotoxicity at 10 µM stood at 6.19%.

In the case of `Cc1nc(N2CCN(C)CC2)ncc1C(=O)N1CCN(C)CC1`, the cytotoxicity at 10 µM worked out at 3.85%.

Regarding `COc1ccc(C(=O)N2CC(=O)N(C3CCC3)CC(O)C2)cc1OC` (configuration not stated), the cytotoxicity at 10 µM is 4.35%.

With `CN1C(=O)COc2cc(NC(=O)CCc3nc4cccnc4[nH]3)ccc21`, the cytotoxicity at 10 µM is -4.13%.

For the molecule `Cc1ccc(C)c(S(=O)(=O)NCCNc2ccc(-n3cccc3)nn2)c1`, the cytotoxicity at 10 µM came out at 1.77%.

On to `CCn1cc2c(n1)C(COCC1CC1)CN(C(=O)c1cnoc1C)C2` (configuration not stated), for which the cytotoxicity at 10 µM amounted to 17.5%.

Take `CN(C)CC(=O)N1CCc2ncnc(-c3ccoc3)c2CC1`: the cytotoxicity at 10 µM was -7.36%.

In the case of `O=C(NCCc1ccccc1)N1CC[C@@H]2CNS(=O)(=O)[C@@H]2CC1`, the cytotoxicity at 10 µM is -5.12%.

In the case of `O=C(Cc1ccc2c(c1)OCC2)Nc1nn[nH]n1`, the cytotoxicity at 10 µM is 0.548%.

Regarding `CCn1ccc(NC(=O)CN2C(=O)C(C)(C)c3ccccc32)n1`, the cytotoxicity at 10 µM is -16.9%.

For `CCC(c1ccccc1)c1nn2c(CN(CC)CC)nnc2s1` (configuration not stated), the cytotoxicity at 10 µM was 7.79%.

In the case of `COC(=O)c1cccc(NS(=O)(=O)c2cnc(NC(C)=O)s2)c1`, the cytotoxicity at 10 µM came to 7.21%.

`Cc1cn[nH]c1C1COCCN1C(=O)c1cc(F)ccc1F` (configuration not stated): the cytotoxicity at 10 µM is -0.658%.

For the molecule `COCC(=O)N1CCCCC1c1nc(CN(C)C(C)=O)cc(N(C)C)n1` (configuration not stated), the cytotoxicity at 10 µM came out at 3.37%.

As to `CCNC(=O)C1(Cc2cc(-c3ccc(C)cc3)no2)CCCN(C)C1` (configuration not stated), the cytotoxicity at 10 µM came to 7.9%.

`CNC(=O)C1CN(c2ccnc(C)n2)CCN(C2CCOCC2)C1` (configuration not stated): the cytotoxicity at 10 µM is -0.762%.

`COCC(=O)N1CCCCC1c1nc(C)c2c(n1)N(CC1CC1)C(=O)C2` (configuration not stated): the cytotoxicity at 10 µM stood at 10.5%.

As to `CCCNS(=O)(=O)c1cc2c3c(c1)c(C)cc(=O)n3CCC2`, the cytotoxicity at 10 µM came out at 3.94%.

`O=C(O)c1ccccc1-n1cnc(CN2CCCc3ccccc32)c1`: the cytotoxicity at 10 µM is 6.58%.

`CN(C)C(=O)Cn1c(C2CC2)c(CN2CCSCC2)c2cccnc21`: the cytotoxicity at 10 µM was 4.06%.

For `Cc1cc(-c2c[nH]nc2C2CCCCN2C(=O)c2ccccc2)on1` (configuration not stated), the cytotoxicity at 10 µM was 7.9%.

As to `Nc1nccc(C2CCCN(CC3CC3)C2)n1` (configuration not stated), the cytotoxicity at 10 µM came out at 0.631%.

With `Cn1cc(CN2CCOC(c3nccnc3-c3cccc(F)c3)C2)cn1` (configuration not stated), the cytotoxicity at 10 µM was 8.12%.

With `O=C(C1CC1)N1CCC(c2nc(O)c3c(n2)CCN(C2CCCC2)C3)C1` (configuration not stated), the cytotoxicity at 10 µM came to 4.66%.

Take `CN1CCC2(CC1)CNC(=O)c1ccccc1O2`: the cytotoxicity at 10 µM is -1.24%.

For the molecule `Cn1ccc(CS(=O)(=O)Cc2cccc(F)c2)cc1=O`, the cytotoxicity at 10 µM was 6.83%.

As to `Cc1cccc(OCC(=O)NS(=O)(=O)Cc2ccccc2)c1`, the cytotoxicity at 10 µM amounted to 0.224%.

In the case of `Cc1ccc(N2CCC(NC(C)c3cccs3)CC2)nc1` (configuration not stated), the cytotoxicity at 10 µM was -9.64%.

With `CCc1cnc(CN(C)C(=O)Nc2cnc3c(c2)c(C)nn3C)s1`, the cytotoxicity at 10 µM is 2.37%.

As for `Cc1nn(C)c(C)c1C1CCCN1C(=O)c1ccc(C(N)=O)s1` (configuration not stated), the cytotoxicity at 10 µM was -1.52%.

As to `COc1cc(Cl)ccc1C(=O)NCc1n[nH]c(C)n1`, the cytotoxicity at 10 µM was -4.07%.

Regarding `O=C(CCc1ccsc1)NCC1CCN(C2CC2)C1` (configuration not stated), the cytotoxicity at 10 µM was determined as 2.63%.

Consider `Cc1c(C(=O)N2CCCOCC2)nnn1-c1cccc2cnccc12`, for which the cytotoxicity at 10 µM is 11.8%.

Take `Cc1c(C(=O)N2CC(O)C2)nnn1-c1cccc2cnccc12`: the cytotoxicity at 10 µM stood at 3.04%.

`CCc1nc(C(=O)N(CC)CC(=O)Nc2cc(Cl)ccc2C)c[nH]1`: the cytotoxicity at 10 µM stood at 8.44%.

In the case of `Cc1cnc(CN(C)C2CCN(Cc3cnc(C)s3)C2)o1` (configuration not stated), the cytotoxicity at 10 µM is -0.0499%.

As for `CCN1CCC(NC(=O)NC2CCOc3ccc(Br)cc32)CC1` (configuration not stated), the cytotoxicity at 10 µM is -1.15%.

As to `CCOC(C)c1nc(CN2CCC(NC(C)C)CC2)cs1` (configuration not stated), the cytotoxicity at 10 µM is 1.1%.

As for `COC(=O)c1ccoc1CN(C)CC(=O)N(C)C`, the cytotoxicity at 10 µM came to 3.39%.

`Cc1noc(C(C)Nc2ccc(N3CCOCC3)cc2C)n1` (configuration not stated): the cytotoxicity at 10 µM was -3.92%.

As to `Cc1nnc(CN(C)CCCOc2ccc(Cl)cc2)o1`, the cytotoxicity at 10 µM is -1.69%.

Consider `Cn1nc(Br)c2c(NCCSCCCO)ncnc21`, for which the cytotoxicity at 10 µM was 14.5%.

Consider `O=C(c1ccc(=O)[nH]n1)N(CCO)Cc1cc(Br)ccc1F`, for which the cytotoxicity at 10 µM worked out at 7.56%.

For the molecule `COc1ccc(OC)c(-n2nnnc2SCC2CCCN(C)C2)c1` (configuration not stated), the cytotoxicity at 10 µM is 1.28%.

For the molecule `Cc1ccc(S(=O)(=O)NC(=O)COc2ccc(CC#N)cc2)s1`, the cytotoxicity at 10 µM is 2.52%.

For `COC(=O)c1cccc(CN(C)Cc2ncnn2C)c1C#N`, the cytotoxicity at 10 µM is -4.23%.

For the molecule `CCCC1c2ccccc2CCN1CCS(C)(=O)=O` (configuration not stated), the cytotoxicity at 10 µM is -0.846%.

As for `N#Cc1ccc(F)c(CN2CCNC(=O)C2c2cccs2)c1` (configuration not stated), the cytotoxicity at 10 µM amounted to 11.5%.

Consider `COc1ccc(C)cc1CN(C)CCCNS(C)(=O)=O`, for which the cytotoxicity at 10 µM was -43.2%.

Regarding `CC(C)CC(C)NCCCN1CCCN(C)CC1` (configuration not stated), the cytotoxicity at 10 µM amounted to 24.7%.

For the molecule `CCOCC1CN(S(=O)(=O)Cc2ccccc2)Cc2nccn2C1` (configuration not stated), the cytotoxicity at 10 µM was -105%.

In the case of `CCC1=N[C@@]2(CC[C@@H]3CN(CC)C[C@@H]32)C(=O)N1C`, the cytotoxicity at 10 µM is -102%.

Regarding `Cc1cccc(CN2CCn3cc(CNC(=O)CC4CC4)nc3C2)n1`, the cytotoxicity at 10 µM was -73.2%.

As for `O=C(c1cccs1)N1CCc2ncc(Cn3cncn3)n2CC1`, the cytotoxicity at 10 µM is -89.8%.

With `Cn1cc(CN2CCCC3(CCN(c4cccnc4)C3=O)C2)cn1` (configuration not stated), the cytotoxicity at 10 µM is -74.9%.

For the molecule `CCc1ncc2c(n1)CN(c1nccc(C3CCCC3)n1)C2`, the cytotoxicity at 10 µM is -1.16%.

`Cc1ccc(CN2C[C@H]3OC(=O)N(Cc4ccccn4)[C@H]3C2)o1`: the cytotoxicity at 10 µM is 4.16%.

`CSCc1noc(CNC(=O)C2CCN(C(=O)C3CC3)CC2)n1`: the cytotoxicity at 10 µM was 11.5%.

Take `Cc1ccc(N2CCCN(CC3CC3)C(C(C)C)C2)nn1` (configuration not stated): the cytotoxicity at 10 µM turned out to be 13.3%.

With `CCCNc1ncc(C2CC(=O)NCc3nc4ccccn4c32)cn1` (configuration not stated), the cytotoxicity at 10 µM was -3.69%.

Consider `Cc1cc(NC(C)Cc2cccnc2)n2nccc2n1` (configuration not stated), for which the cytotoxicity at 10 µM amounted to 3.01%.

For `C=C(C)COc1cccc(CN(C)C(C)c2ccncn2)c1` (configuration not stated), the cytotoxicity at 10 µM is -47.6%.

Take `COc1nccnc1N1CCC2(CC1)[C@H](O)C[C@@H]2OCCN(C)C`: the cytotoxicity at 10 µM is 4.56%.

Consider `CN1CCCC(CCC(=O)N2CCc3[nH]c(-c4ccccc4)nc3C2)C1` (configuration not stated), for which the cytotoxicity at 10 µM was -4.13%.

For the molecule `CCc1cc(N(C)CCc2c(C)n[nH]c2C)ncn1`, the cytotoxicity at 10 µM was -4.45%.

As for `CCC(NC(=O)C1CCN(C(=O)C2CC2)CC1)c1cn2cccnc2n1` (configuration not stated), the cytotoxicity at 10 µM is 0.0482%.

As for `COCCNc1cc(-c2ccccc2S(N)(=O)=O)c2cc[nH]c2n1`, the cytotoxicity at 10 µM was found to be 6.68%.

For `c1cnn(CCC2CCN(Cc3ccc4[nH]ccc4c3)CC2)c1`, the cytotoxicity at 10 µM is -7.57%.

Consider `O=C(CCn1cnnn1)N1CCCC(CO)(CCCc2ccccc2)C1` (configuration not stated), for which the cytotoxicity at 10 µM was found to be 2.74%.

Consider `CCCOC1CCCN(Cc2nc(-c3cccs3)oc2C)C1` (configuration not stated), for which the cytotoxicity at 10 µM was -53.1%.

Turning to `CCCc1cc(NCc2nc(COC)no2)n2nccc2n1`, the cytotoxicity at 10 µM was -0.916%.

Take `COC(=O)c1ccc(CNC(=O)Cc2csc(C(C)=O)c2)cc1`: the cytotoxicity at 10 µM is 5.03%.

Take `CCOc1ccccc1CN(CC)Cc1ccc(S(C)(=O)=O)cc1`: the cytotoxicity at 10 µM is -4.6%.

Regarding `CC(C)c1cc(=O)[nH]c(-c2ccccc2CN2CCCCCC2)n1`, the cytotoxicity at 10 µM was -2.1%.

Regarding `COc1ccc(F)c(-c2cc(C)nc(N)n2)c1`, the cytotoxicity at 10 µM came out at 5.47%.

`CS(=O)(=O)N1CCCn2nc(CNc3cc(C#N)ccn3)cc2C1`: the cytotoxicity at 10 µM was -8.5%.

As to `COC(=O)c1cc(C)nc(N2CCN(Cc3cc(C(C)C)no3)CC2)n1`, the cytotoxicity at 10 µM was determined as 3.29%.

As for `CCc1cc(N[C@H]2CCC[C@H]2CO)n2nccc2n1`, the cytotoxicity at 10 µM was -10.1%.

Consider `Cc1cc(C(F)(F)F)cc(=O)n1Cc1nc(C(C)C)no1`, for which the cytotoxicity at 10 µM stood at 0.9%.

On to `CC(C)n1ccnc1C1CCN(C(=O)c2ccc(SCCO)cc2)CC1`, for which the cytotoxicity at 10 µM is -0.232%.

In the case of `Cc1ccc(CC(=O)N2CCCC(c3ccn[nH]3)C2)cn1` (configuration not stated), the cytotoxicity at 10 µM stood at 0.691%.

`CNc1nc(CNC(=O)Nc2ccc([S+](C)[O-])c(F)c2)cs1` (configuration not stated): the cytotoxicity at 10 µM is -12.2%.

Regarding `CC(C)c1nc(C2CCCN2C(=O)c2ccc(C#N)cn2)no1` (configuration not stated), the cytotoxicity at 10 µM was -3.19%.

For the molecule `Cc1nccn1C1CCCN(C(=O)COCC2CC2)C1` (configuration not stated), the cytotoxicity at 10 µM is -11.7%.

Regarding `Cc1ccc(C)c(CNC(=O)NC(C)(C(=O)O)c2ccco2)c1` (configuration not stated), the cytotoxicity at 10 µM was -10.8%.

Regarding `CN(Cc1cccc(F)c1)C1CCN(CCc2ccccn2)CC1`, the cytotoxicity at 10 µM is -5.38%.

In the case of `Cc1ccc(-c2nc(CN3CCc4nn(C)c(=O)cc4C3)no2)cc1`, the cytotoxicity at 10 µM is -8.38%.

On to `COc1cccc(Nc2nc(C3CCNCC3)c3sc(C)c(C)n23)c1`, for which the cytotoxicity at 10 µM amounted to 4.24%.

Regarding `Cc1cccc(CS(=O)(=O)c2nnc([C@@H](N)Cc3ccccc3)o2)c1`, the cytotoxicity at 10 µM amounted to 7.09%.

`Cc1ccc(CN2CCCC3(CCN(S(C)(=O)=O)C3)C2)o1` (configuration not stated): the cytotoxicity at 10 µM is 2.21%.

Take `O=C(c1cscn1)N1CCc2ncc(CN3CCCC3)n2CC1`: the cytotoxicity at 10 µM is -111%.

With `COCCNC(=O)[C@H]1C[C@@H]2CCN(CCc3ccccc3)C[C@@H]2O1`, the cytotoxicity at 10 µM was -74.5%.

For the molecule `Cc1ccc(N2CCO[C@H]3CN(Cc4ccncc4)C[C@H]32)nn1`, the cytotoxicity at 10 µM worked out at 1.23%.

On to `CC(C)N1CCC2(CCCN(C(=O)c3cncn3C)C2)CC1`, for which the cytotoxicity at 10 µM is -0.0499%.

Turning to `Cn1cc(CN2CC[C@@H]3[C@@H]2CCN3C(=O)Cc2cccc(F)c2)cn1`, the cytotoxicity at 10 µM is -80%.

With `COCCN1CCN(Cc2ccco2)Cc2ccc(C)nc21`, the cytotoxicity at 10 µM amounted to 0.657%.

On to `CN(Cc1cn2c(n1)CN(c1ncc(F)cn1)CC2)Cc1ccco1`, for which the cytotoxicity at 10 µM stood at 3.96%.
